Measured values pooled from the literature.
Each line is one published result; the experiments were not run side by side.
Organism: Pseudomonas aeruginosa
Read-out: microbial growth

With C[n+]1c(/C=C/c2ccc(O)cc2)cc(/C=C2\Sc3ccccc3N2CCCN2CCCC2)c2ccccc21.[I-] the MIC was over 64 µg/mL (broth dilution; ATCCBAA2108; drug-resistant strain).
COC(=O)c1cc(-c2cccc(NC(=S)Nc3cc(C(F)(F)F)cc(C(F)(F)F)c3)c2)on1 has an MIC of over 64 µg/mL (broth dilution; ATCC27853).
C[C@H]1COCCN1c1nc(NCc2cccnc2C(F)(F)F)c2cccnc2n1 has an MIC of 64 µg/mL (broth dilution; NCTC13437).
For CN[C@@H]1[C@H](O)[C@H](NC)[C@H]2O[C@@]3(O)C(=O)C[C@@H](C)O[C@H]3O[C@@H]2[C@H]1O, the MIC was 100 µg/mL (broth dilution; PAO1).
CC(=O)C1=C(O)C(CC(C)C)NC1=O (stereo not shown) gave an MIC of over 200 µg/mL (PA01).
The MIC of Nc1nc(-c2ccc(NC(=O)Nc3cccc(-c4c[nH]c(N)n4)c3F)cc2F)c[nH]1 is reported as over 200 µM (broth dilution; PAO1).
COC(=O)c1cc(-c2cccc(NC(=S)Nc3ccccc3)c2)on1 has an MIC of over 64 µg/mL (broth dilution; ATCC27853).
For CC1(C)S[C@@H]2[C@H](NC(=O)[C@H](N)c3ccccc3)C(=O)N2[C@H]1C(=O)O, the MIC was over 64 µg/mL (broth dilution; ATCCBAA2108; drug-resistant strain).
CCCCCCCCCCCC(=O)OC[C@H]1O[C@@H](n2cc(C)c(=O)[nH]c2=O)C[C@@H]1O gave an MIC of 8 µg/mL (broth dilution).
For C[n+]1c(/C=C/c2c[nH]c3ccccc23)cc(/C=C2\Sc3ccccc3N2CCCN2CCOCC2)c2ccccc21.[I-], the MIC was over 64 µg/mL (broth dilution; ATCCBAA2108; drug-resistant strain).
CCCCCCC#Cc1cncc(-c2nnc(Sc3ccc([N+](=O)[O-])cc3[N+](=O)[O-])n2C)c1 has an MIC of at least 20 µg/mL.
For COC(=O)c1cc(-c2cccc(NC(=O)NCc3ccccc3)c2)on1, the MIC was over 64 µg/mL (broth dilution; ATCC27853).
C[n+]1c(/C=C/c2c[nH]c3ccccc23)cc(/C=C2\Sc3ccccc3N2CCCN2CCCC2)c2ccccc21.[I-] gave an MIC of 32 µg/mL (broth dilution; ATCCBAA2108; drug-resistant strain).
The MIC of CC1(C)SC2C(NC(=O)C(NC(=O)C3=C(O)C(Cc4ccc([N+](=O)[O-])cc4)NC3=O)c3ccccc3)C(=O)N2C1C(=O)O (stereo not shown) is reported as 50 µg/mL.
For CN[C@H](CC(C)C)C(=O)N[C@H]1C(=O)N[C@@H](CC(N)=O)C(=O)N[C@H]2C(=O)N[C@H]3C(=O)N[C@H](C(=O)N[C@H](C(=O)O)c4cc(O)cc(O)c4-c4cc3ccc4O)[C@H](O)c3ccc(c(Cl)c3)Oc3cc2cc(c3O[C@@H]2O[C@H](CO)[C@@H](O)[C@H](O)[C@H]2O[C@H]2C[C@](C)(N)[C@H](O)[C@H](C)O2)Oc2ccc(cc2Cl)[C@H]1O, the MIC was over 64 µg/mL (broth dilution; ATCCBAA2108; drug-resistant strain).
CCOC(=O)c1nnn(-c2cccc(NC(=O)Nc3ccc(Cl)c(Cl)c3)c2)c1C has an MIC of over 64 µg/mL (broth dilution; ATCC27853).
